Laboratory results taken from PMC6420351 (ACS chemical biology, 2019).

Columns and labels:
CRBP1 [1] = target: T1, CRBP1 (Homo sapiens, UniProt P09455); experiment: Fluorescence atROL-replacing; format: binding; conditions: for binding to CRBP1: fluorescence titration of holo-CRBP1, 0–10 μM range for O-1918
T1 sequence (P09455 1-135): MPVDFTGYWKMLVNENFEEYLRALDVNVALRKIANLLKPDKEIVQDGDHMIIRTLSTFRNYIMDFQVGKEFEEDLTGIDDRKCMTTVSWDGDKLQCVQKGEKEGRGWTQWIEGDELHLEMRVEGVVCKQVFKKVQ

[2] = system: visual cycle retinoid flow; experiment: Visual chromophore regeneration after flash; format: in vivo, Balb/cJ mice; conditions: 0.25 mg of compound 1.5 h prior to flash bleaching 75% of rhodopsin
Method in brief: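 Dark-adapted (≥24 h) Balb/cJ mice given 0.25 mg test compound or DMSO 1.5 h before a flash bleaching 75% of rhodopsin. Kept dark, euthanised 1 min–8 h later; eyes frozen in liquid nitrogen. Under dim red light, eyes homogenised in 40 mM hydroxylamine in PBS/methanol (20 min RT), then hexane-extracted. Normal-phase HPLC (step ethyl acetate/hexane gradient) read at 325 and 360 nm, quantified against standards; n = 4, mean ± sd.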

[3] = Detection and quantification of abn-CBD in the ocular tissues; format: in vivo, Balb/cJ mice
Method in brief: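 Balb/cJ mice (5–8 weeks, dark-adapted ≥24 h) given a single i.p. 15 mg kg−1 dose. At 1–15 h mice were anaesthetised with ketamine and PBS-perfused. Eyes homogenised in PBS/methanol with 100 pmol deuterated test-compound internal standard, then hexane-extracted, dried and redissolved in ethanol. Quantified by LC/MS on a C18 column (70–100% methanol/water over 10 min), positive-mode ESI ion trap.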

cannabinoid receptor 2 = conditions: cited from earlier work
[4] = system: light-induced retinal damage; experiment: Bright light-induced retinal degeneration; format: in vivo, Balb/cJ mice; conditions: IP injection 1.5 h prior to light; OCT and histology a week later
CRBP2 = target: T2, CRBP2 (Homo sapiens, UniProt P50120); experiment: Fluorescence-binding assay with CRBP2
T2 sequence (P50120 1-134): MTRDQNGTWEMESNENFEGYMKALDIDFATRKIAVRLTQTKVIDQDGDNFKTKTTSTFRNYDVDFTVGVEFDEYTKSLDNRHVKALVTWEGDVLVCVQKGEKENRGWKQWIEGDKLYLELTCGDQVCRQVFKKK

cannabinoid receptor 1 = conditions: cited from earlier work
rodents = conditions: previous studies of wound healing, vasodilation, diabetes; cited from earlier work
RDH5 = target: T3, RDH5 (Bos taurus, UniProt Q27979); experiment: 11-cis-retinol oxidation assay in RPE microsomes; format: biochemical; conditions: bovine RPE microsomes preincubated with 10–50 μM
T3 sequence (Q27979 1-318): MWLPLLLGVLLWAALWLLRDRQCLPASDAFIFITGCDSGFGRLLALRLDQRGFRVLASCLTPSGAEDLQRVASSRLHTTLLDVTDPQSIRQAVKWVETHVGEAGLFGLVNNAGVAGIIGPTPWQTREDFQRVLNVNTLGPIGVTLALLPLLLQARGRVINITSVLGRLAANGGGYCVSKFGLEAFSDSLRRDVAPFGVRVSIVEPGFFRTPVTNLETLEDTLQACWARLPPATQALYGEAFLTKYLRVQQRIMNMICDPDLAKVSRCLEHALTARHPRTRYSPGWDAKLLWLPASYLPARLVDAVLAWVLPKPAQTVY
Method in brief: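 Bovine RPE microsomes (~100 μg total protein) preincubated with 10–50 μM test compound (1:1 to 1:5 molar excess) in 20 mM Tris/HCl pH 8.0, 1% BSA, 20 μM NAD+. 11-cis-Retinol (10 μM) added; 30 °C, 10 min. Stopped with methanol containing 40 mM hydroxylamine, 15 min RT. Hexane extract run on normal-phase HPLC (isocratic 10% ethyl acetate/hexane), detected at 325 nm.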

CRBP3 = target: T4, CRBP3 (Homo sapiens, UniProt P82980); experiment: Co-crystallization / X-ray structure of CRBP3 with ligand; format: binding; conditions: crystal structure PDB 6E5W
T4 sequence (P82980 1-135): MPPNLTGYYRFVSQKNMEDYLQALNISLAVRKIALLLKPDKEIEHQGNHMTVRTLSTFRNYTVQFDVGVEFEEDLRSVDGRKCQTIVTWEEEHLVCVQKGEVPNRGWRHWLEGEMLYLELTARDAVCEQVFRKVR
Method in brief: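 Apo-CRBP3 (8 mg mL−1) preincubated 15 min with 300 μM test compound. Drops made from 1 μL protein plus 1 μL 0.2 M sodium malonate pH 5.0, 20% PEG 3350 (w/v). Grown by sitting-drop vapour diffusion at RT.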

[5] = system: recovery of visual sensitivity; experiment: Scotopic full-field ERG recovery after photobleach; format: in vivo, Balb/cJ mice; conditions: 30 mg/kg; ERG 4 h after flash bleaching ~50% of visual pigment
CRBP4 = target: T5, CRBP4 (Homo sapiens, UniProt Q96R05); experiment: Co-crystallization / X-ray structure of CRBP4 with ligand; format: binding; conditions: crystal structure PDB 6E6K
T5 sequence (Q96R05 1-134): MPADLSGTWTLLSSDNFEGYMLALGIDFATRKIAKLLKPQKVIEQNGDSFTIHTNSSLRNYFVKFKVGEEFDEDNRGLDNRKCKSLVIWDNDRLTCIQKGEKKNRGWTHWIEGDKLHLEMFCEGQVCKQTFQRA
Method in brief: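 CRBP4 purified with a final 0–0.5 M NaCl gradient in 10 mM Tris/HCl pH 8.0, then concentrated to 6 mg mL−1. Protein preincubated with test compound. Crystallised in 0.2 M NaCl, 0.1 M BisTris pH 6.5, 25% PEG 3350 (w/v) by sitting-drop vapour diffusion at RT.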

RPE65 = RPE65 (Bos taurus, UniProt Q28175); experiment: RPE65 isomerization activity assay in RPE microsomes; format: biochemical; conditions: bovine RPE microsomes preincubated with 10–50 μM
Sequence of RPE65 (Q28175 whole entry): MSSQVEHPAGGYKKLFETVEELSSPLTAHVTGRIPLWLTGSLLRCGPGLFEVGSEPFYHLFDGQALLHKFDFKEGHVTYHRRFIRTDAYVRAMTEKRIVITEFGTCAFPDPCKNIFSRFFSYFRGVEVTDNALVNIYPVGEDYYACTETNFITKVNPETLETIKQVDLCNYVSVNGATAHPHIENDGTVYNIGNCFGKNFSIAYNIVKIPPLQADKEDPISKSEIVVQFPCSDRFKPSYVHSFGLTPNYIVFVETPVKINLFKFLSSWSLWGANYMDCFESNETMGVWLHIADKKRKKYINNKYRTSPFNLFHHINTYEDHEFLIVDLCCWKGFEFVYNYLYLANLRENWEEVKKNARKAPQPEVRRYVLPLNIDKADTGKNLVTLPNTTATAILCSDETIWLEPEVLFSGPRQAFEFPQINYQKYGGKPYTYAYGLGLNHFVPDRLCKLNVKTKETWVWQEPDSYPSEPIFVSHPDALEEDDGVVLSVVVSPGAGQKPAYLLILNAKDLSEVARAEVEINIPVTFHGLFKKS
Method in brief: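 UV-bleached bovine RPE microsomes were the RPE65 source, reacting in the presence of CRALBP. Microsomes preincubated with 10–50 μM test compound (1:1 to 1:5 molar excess). Reaction started with atROL (final 10 μM) and run at 30 °C for 30 min. Products extracted with hexane and analysed by normal-phase HPLC.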

LRAT = target: T6, LRAT (Bos taurus, UniProt Q9BGL2); experiment: Retinol esterification assay in RPE microsomes; format: biochemical; conditions: bovine RPE microsomes preincubated with 10–50 μM
T6 sequence (Q9BGL2 1-230): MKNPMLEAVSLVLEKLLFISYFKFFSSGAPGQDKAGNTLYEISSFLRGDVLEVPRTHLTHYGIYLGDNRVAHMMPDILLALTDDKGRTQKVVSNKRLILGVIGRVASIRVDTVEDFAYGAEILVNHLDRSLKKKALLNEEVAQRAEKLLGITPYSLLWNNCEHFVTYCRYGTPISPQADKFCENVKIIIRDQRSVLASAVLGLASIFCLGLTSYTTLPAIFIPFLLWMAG
Method in brief: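 UV-treated bovine RPE microsomes (~100 μg total protein) in 20 mM Tris/HCl pH 7.4, 1 mM DTT, 1% BSA. Test compound (10, 20 or 50 μM) added before atROL (final 10 μM). Initial rate taken after 5 min at RT, quenched with methanol, extracted with hexane. Normal-phase HPLC (isocratic 10% ethyl acetate/hexane, 325 nm). Retinyl esters quantified against synthetic standards.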

CRBP1 [6] = conditions: read-out: affinity for atROL; cited from earlier work

C=C(C)[C@@H]1CCC(C)=CC1c1c(O)cc(C)cc1O (stereo partly drawn) [CBDO, 5-methyl-2-[(6R)-3-methyl-6-prop-1-en-2-ylcyclohex-2-en-1-yl]benzene-1,3-diol]
Ki (CRBP1 [1]): ~1700 nM
fold increase of the Ki value (CRBP1 [1]; further increase relative to abn-CBDO): 6.3 fold

C=C(C)[C@@H]1CCC(C)=C[C@H]1c1c(OC)cc(C)cc1OC [O-1918, 1,3-dimethoxy-5-methyl-2-[(1R,6R)-3-methyl-6-prop-1-en-2-ylcyclohex-2-en-1-yl]benzene]
binding to CRBP1 (CRBP1 [1]): abolished the meaningful binding

C=C(C)[C@@H]1CCC(C)=C[C@H]1c1c(O)cc(O)cc1CCCCC [abn-CBD, 4-[(1R,6R)-3-Methyl-6-prop-1-en-2-ylcyclohex-2-en-1-yl]-5-pentylbenzene-1,3-diol]
Ki (CRBP1 [1]): ~67 nM
atROL level during chromophore regeneration [2]: transient accumulation of atROL
rate of 11-cis-retinal regeneration [2]: noticeably slower
rate of all-trans-retinal clearance vs control [2]: no differences
half-life ([3]; Balb/cJ, mouse, eye (PBS-perfused, homogenised), ip, 15 mg/kg): ~420 min
time of maximum ocular level after the injection ([3]; single IP dose 15 mg kg^−1): 2 h
maximum ocular level ([3]; single IP dose 15 mg kg^−1, PBS-perfused mouse eyes): 58 pmol/eye
interaction with cannabinoid receptor 2 (cannabinoid receptor 2): does not interact
protection against light-induced retinal damage [4]: largely protected against the light-induced retinal damage
interaction with CRBP2 (CRBP2): absence of interaction
interaction with cannabinoid receptor 1 (cannabinoid receptor 1): does not interact
toxicity in rodents (rodents): did not report toxicity
effect on RDH5 enzymatic activity (RDH5): did not cause a measurable decline
binding to CRBP3 (CRBP3): bind abn-CBD similarly to CRBP1
recovery of a-wave and b-wave amplitudes after light illumination [5]: slower
binding to CRBP4 (CRBP4): bind abn-CBD similarly to CRBP1
effect on RPE65 enzymatic activity (RPE65): did not cause a measurable decline
effect on LRAT enzymatic activity (LRAT): did not cause a measurable decline

C=C(C)[C@@H]1CCC(C)=C[C@H]1c1c(C)cc(O)cc1O [abn-CBDO, 5-methyl-4-[(1R,6R)-3-methyl-6-prop-1-en-2-ylcyclohex-2-en-1-yl]benzene-1,3-diol]
apparent affinity lowered compared with abn-CBD (CRBP1 [1]; fold change of Ki vs abn-CBD): 4.3 times

CC1=C(/C=C/C(C)=C/C=C/C(C)=C/CO)C(C)(C)CCC1 [atROL, all-trans-retinol]
Ki (CRBP1 [1]): ~34 nM
Kd (CRBP1 [6]): < 1 nM

C=C(C)[C@H]1CC=C(C)CC1 [limonene]
binding to CRBP1 (CRBP1 [1]): did not observe limonene interacting
